According to ChEMBL document CHEMBL3400019, “Pheophorbide-a conjugates with cancer-targeting moieties for targeted photodynamic cancer therapy” (Bioorg Med Chem, 2015):
The source made the active and inactive calls. The rule behind the calls is not given here. Residues, ends and D or L forms follow the SMILES beside them.

Key:
[1] = test system: FaDu; assay: Induction of apoptosis in human FADU cells overexpressing alphaVbeta6 assessed as increase in Bax expression at 0.1 to 1 uM incubated for 1 hr prior to 1.25 J/cm'2 light irradiation from red light emitting diode measured after 24 hrs by Western blotting analysis relative to control; format: functional, cell-based
In short: (§1)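 A549 and FaDu seeded 2 × 10^5 cells/well, given PDT (1 h conjugate, 1.25 J/cm2 red LED, 613–645 nm, 35 mW/cm2 at 635 nm peak), then 24 h incubation; lysed, equal protein by SDS–PAGE, PVDF transfer, antibody immunoblot for PARP cleavage, procaspase-3, Bcl-2, Bax.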

[2] = test system: FaDu; assay: Induction of apoptosis in human FADU cells overexpressing alphaVbeta6 assessed as reduction in Bcl-2 expression at 0.1 to 1 uM incubated for 1 hr prior to 1.25 J/cm'2 light irradiation from red light emitting diode measured after 24 hrs by Western blotting analysis relative to control; format: functional, cell-based; in short: as §1
[3] = test system: FaDu; assay: Cellular uptake in human FADU cells overexpressing alphaVbeta6 at 2 uM after 1 hr by confocal microscopy; format: ADME, cell-based
In short: (§2)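 Cells plated on slide dishes overnight (A549 in DMEM, others in RPMI 1640, 10% FBS, 37 °C, 5% CO2); conjugate added to medium at 2 µM, incubated (time per line), washed three times with PBS, imaged by confocal microscopy; excitation 440 nm, emission 655–755 nm.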

[4] = test system: FaDu; assay: Induction of apoptosis in human FADU cells overexpressing alphaVbeta6 assessed as PARP cleavage at 0.1 to 1 uM incubated for 1 hr prior to 1.25 J/cm'2 light irradiation from red light emitting diode measured after 24 hrs by Western blotting analysis relative to control; format: functional, cell-based; in short: as §1
[5] = test system: FaDu; assay: Induction of apoptosis in human FADU cells overexpressing alphaVbeta6 assessed as cellular shrinkage at 1 uM incubated for 1 hr prior to 1.25 J/cm'2 light irradiation from red light emitting diode measured after 24 hrs by DAPI staining-based conventional fluorescence microscopy relative to control; format: functional, cell-based
[6] = test system: FaDu; assay: (§3) Induction of apoptosis in human FADU cells overexpressing alphaVbeta6 assessed as cell rounding at 1 uM incubated for 1 hr prior to 1.25 J/cm'2 light irradiation from red light emitting diode measured after 24 hrs by DAPI staining-based conventional fluorescence microscopy relative to control; format: functional
[7] = test system: FaDu; assay: Induction of apoptosis in human FADU cells overexpressing alphaVbeta6 assessed as decrease in procaspase-3 expression at 0.1 to 1 uM incubated for 1 hr prior to 1.25 J/cm'2 light irradiation from red light emitting diode measured after 24 hrs by Western blotting analysis relative to control
[8] = test system: A549; assay: (§4) Induction of apoptosis in alphaVbeta6-negative human A549 cells assessed as increase in apoptotic cell death incubated for 1 hr prior to 1.25 J/cm'2 light irradiation from red light emitting diode measured after 24 hrs by Annexin V-FITC/propidium iodide staining-based flow cytometry relative to control; format: functional
In short: (§5)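 Cells seeded 5 × 10^5 per plate and given photodynamic treatment as in the viability assay: conjugate in serum-free medium, then red LED light (613–645 nm) at 1.25 J/cm2. Harvested 24 h later and washed in cold PBS. Stained 15 min at rt with saturating Annexin V-FITC and PI in HEPES binding buffer (10 mM HEPES, 140 mM NaCl, 2.5 mM CaCl2, pH 7.4). Read by flow cytometry against control.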

[9] = test system: A549; assay: (§6) Induction of apoptosis in alphaVbeta6-negative human A549 cells assessed as condensation and the fragmentation of nuclear structure at 1 uM incubated for 1 hr prior to 1.25 J/cm'2 light irradiation from red light emitting diode measured after 24 hrs by DAPI staining-based conventional fluorescence microscopy relative to control; format: functional, cell-based
In short: (§7)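 A549 and FaDu seeded 5 × 10^5 cells/well, PDT (1 h conjugate, 1.25 J/cm2 red LED, 613–645 nm), 24 h; fixed in 4% paraformaldehyde, stained with 1 µg/mL DAPI 5 min dark at rt, washed ice-cold PBS, nuclear chromatin changes viewed by fluorescence microscopy (×400).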

[10] = test system: A549; assay: Phototoxicity against alphaVbeta6-negative human A549 cells at 0.1 to 2 uM incubated for 2 hrs followed by 1.25 J/cm'2 light irradiation from red light emitting diode for 24 hrs by MTT assay; format: functional, cell-based
In short: (§8)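 Cells seeded at 1 × 10^5 cells/mL overnight, PBS-washed, incubated 2 h in serum-free medium with photosensitizer (from 1 mM DMSO stock); medium removed, irradiated 1.25 J/cm2 red LED (613–645 nm). After 24 h, MTT (5 mg/mL stock) 3 h at 37 °C, formazan dissolved in 0.04 M HCl/isopropanol, OD 570 nm; background-subtracted, % of control; mean ± SD, three experiments.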

[11] = test system: A549; assay: Cellular uptake in alphaVbeta6-negative human A549 cells at 2 uM after 1 hr by confocal microscopy; format: ADME, cell-based; conditions: a549, 1 h; in short: as §2
[12] = test system: FaDu; assay: Phototoxicity against human FADU cells overexpressing alphaVbeta6 at 0.1 to 2 uM incubated for 2 hrs followed by 1.25 J/cm'2 light irradiation from red light emitting diode for 24 hrs by MTT assay; format: functional, cell-based; in short: as §8
[13] = test system: A549; assay: Induction of apoptosis in alphaVbeta6-negative human A549 cells assessed as decrease in cell density at 1 uM incubated for 1 hr prior to 1.25 J/cm'2 light irradiation from red light emitting diode measured after 24 hrs by DAPI staining-based conventional fluorescence microscopy relative to control; format: functional
[14] = test system: FaDu; assay: as §3, with “assessed as decrease in cell density” for “assessed as cell rounding”, “in cell density at 1” for “as cell rounding at 1”; format: functional
[15] = test system: FaDu; assay: as §4, with “in” for “in alphaVbeta6-negative”, “FADU” for “A549”, “cells overexpressing alphaVbeta6” for “cells”; format: functional; in short: as §5
[16] = test system: A549; assay: Induction of apoptosis in alphaVbeta6-negative human A549 cells assessed as PARP cleavage at 0.1 to 1 uM incubated for 1 hr prior to 1.25 J/cm'2 light irradiation from red light emitting diode measured after 24 hrs by Western blotting analysis relative to control; format: functional, cell-based; in short: as §1
[17] = test system: A549; assay: Induction of apoptosis in alphaVbeta6-negative human A549 cells assessed as cellular shrinkage at 1 uM incubated for 1 hr prior to 1.25 J/cm'2 light irradiation from red light emitting diode measured after 24 hrs by DAPI staining-based conventional fluorescence microscopy relative to control; format: functional, cell-based
[18] = test system: A549; assay: Induction of apoptosis in alphaVbeta6-negative human A549 cells assessed as cell rounding at 1 uM incubated for 1 hr prior to 1.25 J/cm'2 light irradiation from red light emitting diode measured after 24 hrs by DAPI staining-based conventional fluorescence microscopy relative to control; format: functional
[19] = test system: FaDu; assay: as §6, with “in” for “in alphaVbeta6-negative”, “FADU” for “A549”, “cells overexpressing alphaVbeta6” for “cells”; format: functional, cell-based; in short: as §7
[20] = test system: SK-OV-3; assay: Phototoxicity against LHRH receptor-negative human SKOV3 cells at 0.1 to 2 uM incubated for 2 hrs followed by 1.25 J/cm'2 light irradiation from red light emitting diode for 24 hrs by MTT assay; format: functional, cell-based; in short: as §8
[21] = test system: MCF7; assay: Phototoxicity against human MCF7 cells overexpressing LHRH receptor at 0.1 to 2 uM incubated for 2 hrs followed by 1.25 J/cm'2 light irradiation from red light emitting diode for 24 hrs by MTT assay; format: functional, cell-based; in short: as §8
[22] = test system: A549; assay: Phototoxicity against alphaVbeta3-negative human A549 cells at 0.1 to 2 uM incubated for 2 hrs followed by 1.25 J/cm'2 light irradiation from red light emitting diode for 24 hrs by MTT assay; format: functional, cell-based; in short: as §8
[23] = Cellular uptake in human U87MG cells overexpressing alphaVbeta3 at 2 uM after 1 hr by confocal microscopy; format: ADME, cell-based; conditions: u-87mg atcc; in short: as §2
[24] = test system: A549; assay: Cellular uptake in alphaVbeta3-negative human A549 cells at 2 uM after 1 hr by confocal microscopy; format: ADME, cell-based; conditions: a549, 1 h; in short: as §2
[25] = test system: U-87MG ATCC; assay: Phototoxicity against human U87MG cells overexpressing alphaVbeta3 at 0.1 to 2 uM incubated for 2 hrs followed by 1.25 J/cm'2 light irradiation from red light emitting diode for 24 hrs by MTT assay; format: functional, cell-based; in short: as §8
[26] = test system: A549; assay: Phototoxicity against folate receptor-negative human A549 cells at 0.1 to 2 uM incubated for 2 hrs followed by 1.25 J/cm'2 light irradiation from red light emitting diode for 24 hrs by MTT assay; format: functional, cell-based; in short: as §8
[27] = test system: KB; assay: Phototoxicity against human KB cells overexpressing folate receptor at 0.1 to 2 uM incubated for 2 hrs followed by 1.25 J/cm'2 light irradiation from red light emitting diode for 24 hrs by MTT assay; format: functional, cell-based; in short: as §8
[28] = test system: A549; assay: Cellular uptake in folate receptor-negative human A549 cells at 2 uM after 1 hr by confocal microscopy; format: ADME, cell-based; conditions: a549, 0.5 h, in the assay text read “after 0.5 hr” for “after 1 hr”; in short: as §2
[29] = Cellular uptake in human KB cells overexpressing folate receptor at 2 uM after 1 hr by confocal microscopy; format: ADME, cell-based; conditions: 0.5 h, in the assay text read “after 0.5 hr” for “after 1 hr”; in short: as §2
[30] = Cellular uptake in LHRH receptor-negative human SKOV3 cells at 2 uM after 1.5 hr by confocal microscopy; conditions: sk-ov-3, 1.5 h
[31] = test system: MCF7; assay: Cellular uptake in human MCF7 cells overexpressing LHRH receptor at 2 uM after 1.5 hrs by confocal microscopy; format: ADME, cell-based; conditions: mcf7, 1.5 h; in short: as §2

For `[H][C@]12CSSC[C@]([H])(NC1=O)C(=O)N[C@@H](CCCNC(=N)N)C(=O)NCC(=O)N[C@@H](CC(=O)NCCCNC(=O)CC[C@@H]1c3nc(cc4[nH]c(cc5nc(cc6[nH]c7c(c6C)C(=O)[C@H](C(=O)OC)c37)C(CC)=C5C)c(C=C)c4C)[C@H]1C)C(=O)N[C@@H](CC(C)C)C(=O)N[C@@H](C)C(=O)N[C@@H](CO)C(=O)N[C@@H](CC(C)C)C(=O)N2` (HELM PEPTIDE1{R.G.D.L.A.S.L.C.C}|CHEM1{[C=Cc1c(C)c2cc3nc(c4c5[nH]c(cc6nc(cc1[nH]2)C(C)=C6CC)c(C)c5C(=O)[C@@H]4C(=O)OC)[C@@H](CCC(=O)NCCCN[*:1])[C@@H]3C]}$PEPTIDE1,CHEM1,3:R3-1:R1|PEPTIDE1,PEPTIDE1,8:R3-9:R3|PEPTIDE1,PEPTIDE1,1:R1-9:R2$$$V2.0), the Activity [1] was “Active”, the Activity [2] was “Active” and the Drug uptake [3] was “Active”. The Activity [4] was “Active”, the Activity [5] was “Active” and the Activity [6] was “Active”. The Activity [7] was “Active”, the Activity [8] was 19.8% and the Activity [9] was “inactive”. The Activity [10] was “inactive”, the Drug uptake [11] was “Not Active” and the Activity [12] was “Active”. For the same compound, the Activity [13] was “inactive”, the Activity [14] was “Active” and the Activity [15] was “Dose-dependent effect”. For the same compound, the Activity ([15]; record 2) was 31.4%, the Activity [16] was “inactive” and the Activity [17] was “inactive”. The Activity [18] was “inactive” and the Activity [19] was “Active”.
In the case of `C=Cc1c(C)c2cc3nc(c4c5[nH]c(cc6nc(cc1[nH]2)C(C)=C6CC)c(C)c5C(=O)[C@@H]4C(=O)OC)[C@@H](CCC(=O)NCCCC(=O)OC[C@H](NC(=O)[C@@H](Cc1c[nH]c2ccccc12)NC(=O)[C@H](Cc1cnc[nH]1)NC(=O)[C@@H]1CCC(=O)N1)C(=O)N[C@@H](Cc1ccc(O)cc1)C(=O)N[C@H](CC(C)C)C(=O)N[C@@H](CC(C)C)C(=O)N[C@@H](CCCNC(=N)N)C(=O)N1CCC[C@H]1C(=O)NCC)[C@@H]3C`, the Activity [20] is reported as “inactive” and the Activity [21] is reported as “Active”.
With `C=Cc1c(C)c2cc3nc(c4c5[nH]c(cc6nc(cc1[nH]2)C(C)=C6CC)c(C)c5C(=O)[C@@H]4C(=O)OC)[C@@H](CCC(=O)NCCCC(=O)NCCCC[C@H]1NC(=O)[C@@H](Cc2ccccc2)NC(=O)[C@H](CC(=O)O)NC(=O)CNC(=O)[C@H](CCCNC(=N)N)NC1=O)[C@@H]3C` the Activity [22] was “inactive”, the Drug uptake [23] was “Active” and the Drug uptake [24] was “Not Active”. For the same compound, the Activity [25] was “Active”.
With `C=Cc1c(C)c2cc3nc(c4c5[nH]c(cc6nc(cc1[nH]2)C(C)=C6CC)c(C)c5C(=O)[C@@H]4C(=O)OC)[C@@H](CCC(=O)NCCOCCOCCNC(=O)CCC(NC(=O)c1ccc(NCc2cnc4nc(N)[nH]c(=O)c4n2)cc1)C(=O)O)[C@@H]3C` (some centres not stated) the Activity [26] was “inactive”, the Activity [27] was “Active” and the Drug uptake [28] was “Not Active”. The Drug uptake [29] was “Active”.
With `C=Cc1c(C)c2cc3nc(c4c5[nH]c(cc6nc(cc1[nH]2)C(C)=C6CC)c(C)c5C(=O)[C@@H]4C(=O)OC)[C@@H](CCC(=O)NCCCC(=O)OC[C@H](NC(=O)[C@H](Cc1c[nH]c2ccccc12)NC(=O)[C@H](Cc1cnc[nH]1)NC(=O)[C@@H]1CCC(=O)N1)C(=O)N[C@@H](Cc1ccc(O)cc1)C(=O)N[C@H](CC(C)C)C(=O)N[C@@H](CC(C)C)C(=O)N[C@@H](CCCNC(=N)N)C(=O)N1CCC[C@H]1C(=O)NCC)[C@@H]3C` the Drug uptake [30] was “Not Active” and the Drug uptake [31] was “Active”.
